Data from ChEMBL document CHEMBL2384906, “Biological activity, design, synthesis and structure activity relationship of some novel derivatives of curcumin containing sulfonamides” (Eur J Med Chem, 2013).
Values after ≈ are worked out from the molar mass of the structure shown. Active and inactive are the calls of the source. The rule behind the calls is not given here.

What was measured:
Salmonella typhi [1] = test: Antimicrobial activity against Salmonella typhi ATCC 23564 assessed as diameter of inhibition zone at 40 uM after 24 hrs by Kirby -Baur disc diffusion method; format: functional; conditions: Salmonella enterica subsp. enterica serovar Typhi
Salmonella typhi [2] = test: Antimicrobial activity against Salmonella typhi ATCC 23564 assessed as diameter of inhibition zone at 80 uM after 24 hrs by Kirby -Baur disc diffusion method; format: functional, Salmonella enterica subsp. enterica serovar Typhi; conditions: Salmonella enterica, ATCC 23564, 24 h; read-out: DIZ
Staphylococcus aureus [3] = test: Antimicrobial activity against Staphylococcus aureus ATCC 11632 after 24 hrs by broth micro serial dilution method; format: functional; conditions: ATCC 11632, 24 h
Procedure, shortened: (§1)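 This was broth microdilution in autoclaved Mueller-Hinton broth. 150 µL of compound per well was serially diluted […], and 50 µL of test organism was added. Plates were incubated 24 h at 37 °C and optical density was read.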

Staphylococcus aureus [4] = test: Antimicrobial activity against Staphylococcus aureus ATCC 11632 assessed as diameter of inhibition zone at 40 uM after 24 hrs by Kirby -Baur disc diffusion method; format: functional
Procedure, shortened: (§2)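 Kirby-Bauer disc diffusion was used. Acetone stocks (160 µM) were serially doubled down to 80, 40 and 20 µM. 4 µL of each went onto 5 mm sterile paper discs, which were dried 30 min at 50 °C. Inoculum was 1.5 × 10⁸ CFU/mL diluted to 3 × 10² CFU/mL, and 50 µL was spread on Mueller-Hinton agar. After 24 h at 37 °C the inhibition-zone diameter was measured. Ciprofloxacin served as positive control.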

Curvularia lunata [5] = test: Antifungal activity against Curvularia lunata MTCC 581 after 48 hrs; format: functional; conditions: MTCC 581, 48 h
Curvularia lunata [6] = test: Antifungal activity against Curvularia lunata MTCC 581 assessed as zone of inhibition at 80 uM after 48 hrs by disc diffusion method; format: functional; conditions: MTCC 581, 48 h, read-out: IZ
Procedure, shortened: (§3)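 Spores from 4-day potato dextrose agar cultures, suspended in sterile water at 1.5 × 10⁵ CFU/mL. 0.2 mL was spread on potato dextrose agar. 5 mm filter-paper discs soaked with test compound were laid on the lawn. Incubation was 48 h at 28 °C, then the inhibition zone was measured in mm. Fluconazole was the positive control and acetone the negative control.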

Trichoderma viride [7] = test: Antifungal activity against Trichoderma viride MTCC 1107 assessed as zone of inhibition at 20 uM after 48 hrs by disc diffusion method; format: functional; conditions: MTCC 1107, 48 h, read-out: IZ; procedure, shortened: as §3
Curvularia lunata [8] = test: Antifungal activity against Curvularia lunata MTCC 581 assessed as zone of inhibition at 40 uM after 48 hrs by disc diffusion method; format: functional; conditions: MTCC 581, 48 h, read-out: IZ; procedure, shortened: as §3
Salmonella typhi [9] = test: Antimicrobial activity against Salmonella typhi ATCC 23564 assessed as diameter of inhibition zone at 20 uM after 24 hrs by Kirby -Baur disc diffusion method; format: functional; conditions: Salmonella enterica subsp. enterica serovar Typhi
Curvularia lunata [10] = test: Antifungal activity against Curvularia lunata MTCC 581 assessed as zone of inhibition at 20 uM after 48 hrs by disc diffusion method; format: functional; conditions: MTCC 581, 48 h, read-out: IZ; procedure, shortened: as §3
Aspergillus niger [11] = test: Antifungal activity against Aspergillus niger MTCC 1108 after 48 hrs; format: functional
Escherichia coli [12] = test: Antimicrobial activity against Escherichia coli ATCC 35218 assessed as diameter of inhibition zone at 20 uM after 24 hrs by Kirby -Baur disc diffusion method; format: functional; conditions: ATCC 35218, 24 h, read-out: DIZ; procedure, shortened: as §2
Bacillus cereus [13] = test: Antimicrobial activity against Bacillus cereus MTCC 7350 assessed as diameter of inhibition zone at 40 uM after 24 hrs by Kirby -Baur disc diffusion method; format: functional; procedure, shortened: as §2
Trichoderma viride [14] = test: Antifungal activity against Trichoderma viride MTCC 1107 assessed as zone of inhibition at 40 uM after 48 hrs by disc diffusion method; format: functional; conditions: MTCC 1107, 48 h, read-out: IZ; procedure, shortened: as §3
Aspergillus flavus [15] = test: Antifungal activity against Aspergillus flavus MTCC 1021 after 48 hrs; format: functional
QG-56 = test: Cytotoxicity against human QG56 cells after 24 hrs by MTT assay; format: functional, cell-based
Procedure, shortened: (§4)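 The MTT assay seeded 5 × 10⁴ cells per well and grew them 24 h in RPMI 1640 with compound at 2.5–200 µM. Medium without cells was the blank and adriamycin the positive control. MTT was added for 4 h at 37 °C, formazan was solubilised, and absorbance was read at 570 nm. IC50 is the concentration that cuts viability 50% against untreated cells.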

Bacillus cereus [16] = test: Antimicrobial activity against Bacillus cereus MTCC 7350 after 24 hrs by broth micro serial dilution method; format: functional; conditions: MTCC 7350, 24 h; procedure, shortened: as §1
HeLa = test: Cytotoxicity against human HeLa cells after 24 hrs by MTT assay; format: functional, cell-based; procedure, shortened: as §4
Escherichia coli [17] = test: Antimicrobial activity against Escherichia coli ATCC 35218 assessed as diameter of inhibition zone at 80 uM after 24 hrs by Kirby -Baur disc diffusion method; format: functional; procedure, shortened: as §2
Escherichia coli [18] = test: Antimicrobial activity against Escherichia coli ATCC 35218 assessed as diameter of inhibition zone at 40 uM after 24 hrs by Kirby -Baur disc diffusion method; format: functional; conditions: ATCC 35218, 24 h, read-out: DIZ; procedure, shortened: as §2
Pseudomonas aeruginosa [19] = test: Antimicrobial activity against Pseudomonas aeruginosa ATCC 15499 after 24 hrs by broth micro serial dilution method; format: functional; conditions: ATCC 15499, 24 h; procedure, shortened: as §1
Staphylococcus aureus [20] = test: Antimicrobial activity against Staphylococcus aureus ATCC 11632 assessed as diameter of inhibition zone at 80 uM after 24 hrs by Kirby -Baur disc diffusion method; format: functional; conditions: ATCC 11632, 24 h, read-out: DIZ; procedure, shortened: as §2
Bacillus cereus [21] = test: Antimicrobial activity against Bacillus cereus MTCC 7350 assessed as diameter of inhibition zone at 80 uM after 24 hrs by Kirby -Baur disc diffusion method; format: functional; conditions: MTCC 7350, 24 h, read-out: DIZ; procedure, shortened: as §2
Staphylococcus aureus [22] = test: Antimicrobial activity against Staphylococcus aureus ATCC 11632 assessed as diameter of inhibition zone at 20 uM after 24 hrs by Kirby -Baur disc diffusion method; format: functional; procedure, shortened: as §2
HCT-116 = test: Cytotoxicity against human HCT116 cells after 24 hrs by MTT assay; format: functional, cell-based; procedure, shortened: as §4
Mus musculus = test: Antiinflammatory activity in mouse assessed as inhibition of carrageenan-induced increase in paw volume at 200 mg/kg administered 1 hr prior to carrageenan challenge measured after 3 hrs relative to control; format: functional
Procedure, shortened: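 Mice were fasted 2 h and placed in groups of five. Controls received saline i.p. Phenylbutazone was given at 100 mg/kg i.p., curcumin at 200 mg/kg i.p., and derivatives at 200 mg/kg. After 1 h, 0.1 mL of 1% carrageenan in saline was injected subplantar into the right hind paw. Paw volume was followed by plethysmometer for 3 h, and % inhibition was calculated as (Vc − Vt)/Vc × 100.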

Trichoderma viride [23] = test: Antifungal activity against Trichoderma viride MTCC 1107 assessed as zone of inhibition at 80 uM after 48 hrs by disc diffusion method; format: functional; conditions: MTCC 1107, 48 h, read-out: IZ; procedure, shortened: as §3
Bacillus cereus [24] = test: Antimicrobial activity against Bacillus cereus MTCC 7350 assessed as diameter of inhibition zone at 20 uM after 24 hrs by Kirby -Baur disc diffusion method; format: functional; procedure, shortened: as §2
Aspergillus flavus [25] = test: Antifungal activity against Aspergillus flavus MTCC 1021 assessed as zone of inhibition at 80 uM after 48 hrs by disc diffusion method; format: functional; procedure, shortened: as §3
Escherichia coli [26] = test: Antimicrobial activity against Escherichia coli ATCC 35218 after 24 hrs by broth micro serial dilution method; format: functional; conditions: ATCC 35218, 24 h; procedure, shortened: as §1
Pseudomonas aeruginosa [27] = test: Antimicrobial activity against Pseudomonas aeruginosa ATCC 15499 assessed as diameter of inhibition zone at 80 uM after 24 hrs by Kirby -Baur disc diffusion method; format: functional; procedure, shortened: as §2
Salmonella typhi [28] = test: Antimicrobial activity against Salmonella typhi ATCC 23564 after 24 hrs by broth micro serial dilution method; format: functional, Salmonella enterica subsp. enterica serovar Typhi; conditions: Salmonella enterica, ATCC 23564, 24 h
Trichoderma viride [29] = test: Antifungal activity against Trichoderma viride MTCC 1107 after 48 hrs; format: functional; conditions: MTCC 1107, 48 h
HepG2 = test: Cytotoxicity against human HepG2 cells after 24 hrs by MTT assay; format: functional, cell-based; procedure, shortened: as §4
Aspergillus niger [30] = test: Antifungal activity against Aspergillus niger MTCC 1108 assessed as zone of inhibition at 80 uM after 48 hrs by disc diffusion method; format: functional; procedure, shortened: as §3
Pseudomonas aeruginosa [31] = test: Antimicrobial activity against Pseudomonas aeruginosa ATCC 15499 assessed as diameter of inhibition zone at 40 uM after 24 hrs by Kirby -Baur disc diffusion method; format: functional; conditions: ATCC 15499, 24 h, read-out: DIZ; procedure, shortened: as §2
Pseudomonas aeruginosa [32] = test: Antimicrobial activity against Pseudomonas aeruginosa ATCC 15499 assessed as diameter of inhibition zone at 20 uM after 24 hrs by Kirby -Baur disc diffusion method; format: functional; procedure, shortened: as §2

Row | SMILES | diameter of the inhibition zone (DIZ) (Salmonella typhi [1]) | zone of inhibition at 80 µM (Salmonella typhi [2]) | MIC (Staphylococcus aureus [3]) | MIC (Curvularia lunata [5]) | zone of inhibition at 80 µM (Curvularia lunata [6]) | zone of inhibition at 20 µM (Trichoderma viride [7]) | zone of inhibition at 40 µM (Curvularia lunata [8]) | diameter of the inhibition zone (DIZ) (Salmonella typhi [9]) | zone of inhibition at 20 µM (Curvularia lunata [10]) | zone of inhibition at 40 µM (Trichoderma viride [14]) | IC50 (QG-56) | MIC (Bacillus cereus [16]) | IC50 (HeLa) | MIC (Pseudomonas aeruginosa [19]) | zone of inhibition at 80 µM (Staphylococcus aureus [20]) | zone of inhibition at 80 µM (Bacillus cereus [21]) | diameter of the inhibition zone (DIZ) (Staphylococcus aureus [22]) | IC50 (HCT-116) | inhibition in vivo at 200 mg/kg (Mus musculus) | zone of inhibition at 80 µM (Trichoderma viride [23]) | further results
1 | COc1cc(/C=C/c2nn(-c3ccccc3)c(/C=C/c3ccc(O)c(OC)c3)c2/N=N/c2ccc(S(=O)(=O)Nc3nc(C)cc(C)n3)cc2)ccc1O | inactive | 9 mm | > 80 µM | 20 µM (≈ 14.6 µg/mL) | 22 mm | 18 mm | 19 mm | inactive | 18 mm | 19 mm | 100 µM | > 80 µM | 50 µM | > 80 µM | 9 mm | 9 mm | inactive | Not Active | 37% | 22 mm | zone of inhibition at 40 µM (Staphylococcus aureus [4]; ATCC 11632, 24 h, read-out: DIZ): 8 mm; MIC (Aspergillus niger [11]): inactive; zone of inhibition at 20 µM (Escherichia coli [12]): 9 mm; diameter of the inhibition zone (DIZ) (Bacillus cereus [13]): inactive; MIC (Aspergillus flavus [15]): inactive; zone of inhibition at 80 µM (Escherichia coli [17]; ATCC 35218, 24 h, read-out: DIZ): 12 mm; zone of inhibition at 40 µM (Escherichia coli [18]): 11 mm; diameter of the inhibition zone (DIZ) (Bacillus cereus [24]): inactive; inhibition zone (IZ) (Aspergillus flavus [25]): inactive; MIC (Escherichia coli [26]): > 80 µM; diameter of the inhibition zone (DIZ) (Pseudomonas aeruginosa [27]): inactive; MIC (Salmonella typhi [28]): > 80 µM; MIC (Trichoderma viride [29]): 20 µM (≈ 14.6 µg/mL); IC50 (HepG2): > 100 µM; inhibition zone (IZ) (Aspergillus niger [30]): inactive
2 | COc1cc(/C=C/c2noc(/C=C/c3ccc(O)c(OC)c3)c2/N=N/c2ccc(S(=O)(=O)Nc3nc(C)cc(C)n3)cc2)ccc1O | inactive | 10 mm | > 80 µM | 80 µM (≈ 52.4 µg/mL) | 13 mm | 9 mm | 11 mm | inactive | 9 mm | 11 mm | Not Active | > 80 µM | Not Active | 80 µM (≈ 52.4 µg/mL) | 12 mm | 11 mm | inactive | Not Active | 41.9% | 13 mm | diameter of the inhibition zone (DIZ) (Staphylococcus aureus [4]): inactive; zone of inhibition at 40 µM (Pseudomonas aeruginosa [31]): 10 mm; MIC (Aspergillus niger [11]; MTCC 1108, 48 h): > 80 µM; diameter of the inhibition zone (DIZ) (Pseudomonas aeruginosa [32]): inactive; zone of inhibition at 40 µM (Bacillus cereus [13]; MTCC 7350, 24 h, read-out: DIZ): 9 mm; MIC (Aspergillus flavus [15]; MTCC 1021, 48 h): > 80 µM; diameter of the inhibition zone (DIZ) (Escherichia coli [17]): inactive; diameter of the inhibition zone (DIZ) (Bacillus cereus [24]): inactive; inhibition zone (IZ) (Aspergillus flavus [25]): inactive; MIC (Escherichia coli [26]): > 80 µM; zone of inhibition at 80 µM (Pseudomonas aeruginosa [27]; ATCC 15499, 24 h, read-out: DIZ): 15 mm; MIC (Salmonella typhi [28]): > 80 µM; MIC (Trichoderma viride [29]): 80 µM (≈ 52.4 µg/mL); IC50 (HepG2): Not Active; inhibition zone (IZ) (Aspergillus niger [30]): inactive
